Bioassay records deposited in PubChem by The Scripps Research Institute Molecular Screening Center.
This is a sample that favours compounds with a hit; in the whole collection about 2% have one here.
M1 antag – human M1 muscarinic receptor antagonists, primary screen, CHO-K1 cells, Fluo-8 calcium fluorescence, 1536-well. Muscarinic acetylcholine receptor M1 (Homo sapiens), P11229. inhibition, % at 3 µM. CHO-K1 hM1, ACh EC80 antagonist. 360,000 compounds, 1.3% hits;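 active means percent inhibition above its own plate's cutoff, namely the mean of that plate's compound wells plus 3 SD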;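 further: peak over basal fluorescence ratio during 140 s after agonist addition; 0% = ACh EC80 plus DMSO and 100% = DMSO alone without agonist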
M5 ag – human M5 muscarinic receptor agonists, primary screen, CHO-K1 cells, Fluo-8 calcium fluorescence | Muscarinic acetylcholine receptor M5 (Homo sapiens), P08912 | CHO-K1 hM5 cells; 0% DMSO wells, 100% maximal acetylcholine response | activation, % at 3 µM | 360,000 compounds, 0.19% hits | AID 624037, 2012;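 active means activation above the run's mean over test compounds plus 3 SD, cut at about 23% in these data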;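 further: signal is peak over basal fluorescence ratio across the kinetic read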
Target sequence (P08912 whole entry, looked up): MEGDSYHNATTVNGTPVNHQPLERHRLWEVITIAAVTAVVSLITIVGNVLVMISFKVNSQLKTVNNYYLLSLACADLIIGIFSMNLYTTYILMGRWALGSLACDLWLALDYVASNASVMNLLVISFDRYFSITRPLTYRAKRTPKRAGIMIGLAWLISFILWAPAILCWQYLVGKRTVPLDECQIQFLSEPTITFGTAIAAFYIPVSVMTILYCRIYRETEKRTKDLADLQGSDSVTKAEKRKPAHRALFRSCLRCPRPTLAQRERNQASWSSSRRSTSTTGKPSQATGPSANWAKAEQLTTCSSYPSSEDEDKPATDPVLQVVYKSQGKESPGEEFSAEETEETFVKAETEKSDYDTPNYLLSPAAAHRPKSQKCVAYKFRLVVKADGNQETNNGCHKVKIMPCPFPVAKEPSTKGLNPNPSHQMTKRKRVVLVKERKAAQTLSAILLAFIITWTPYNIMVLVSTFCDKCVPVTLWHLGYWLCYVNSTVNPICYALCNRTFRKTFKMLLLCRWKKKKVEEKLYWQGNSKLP
CHRM5 PAM – human M5 muscarinic receptor positive allosteric modulators, primary screen, CHO-K1 cells, Fluo-8 calcium fluorescence | Muscarinic acetylcholine receptor M5 (Homo sapiens), P08912 | activation, % at 3 µM | CHO-K1 hM5, ACh EC20 PAM; 0% = ACh EC20, 100% = ACh EC100 | AID 624038, 2012 | 360,000 compounds, 0.3% hits;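 active means activation above the run cutoff, the mean activation of all test compounds plus 3 SD, cut at about 18% in these data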
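Assay system: CHO-K1 hM5 cells / Incubation: Fluo-8 loading 80 min at 37 °C plus 30 min room temperature / Technique: Fluo-8 calcium dye fluorescence, kinetic read / Repeats: single replicate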
CHRM5 antagonist – human M5 muscarinic receptor antagonists, primary screen, CHO cells, Fluo-8 calcium fluorescence; CHO-hM5 cells, ACh EC80; Muscarinic acetylcholine receptor M5 (Homo sapiens), P08912; inhibition, % at 3 µM; 360,000 compounds, 0.59% hits;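 active means inhibition above a per-plate cutoff, the mean of that plate's test compounds plus 3 SD, cut at about 27% in these data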;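 further: 0% = acetylcholine EC80 with DMSO and 100% = DMSO without agonist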
M1 PAM – human M1 muscarinic receptor positive allosteric modulators, primary screen, CHO-K1 cells, Fluo-8 calcium fluorescence, 1536-well | activation, % at 3 µM | 360,000 compounds, 0.088% hits | AID 588819, 2011 | CHO-K1 hM1, ACh EC20; 0% = ACh EC20, 100% = maximal ACh; in the data active means activation above about 19%, passing the limit was not always enough
M1 ag – human M1 muscarinic receptor agonists, primary screen, Fluo-8 calcium fluorescence, CHO-K1 cells, HTS; activation, % at 3 µM; 360,000 compounds, 0.33% hits; Muscarinic acetylcholine receptor M1 (Homo sapiens), P11229; AID 588814, 2011; CHO-K1 hM1, agonist mode; 0% DMSO, 100% acetylcholine EC100;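 active means activation above the run's mean compound activation plus 3 SD, cut at about 16% in these data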;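 further: peak over basal fluorescence ratio within a 140 s kinetic read after compound addition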
Numbers without * were called inactive; / = no result shown.

SMILES	M1 antag	M5 ag	CHRM5 PAM	CHRM5 antagonist	M1 PAM	M1 ag
O=C(Nc1ccc2c(c1)CCC2)C1CCN(c2c3c(nc4ncnn24)CCC3)CC1	-2	-6	-3	-3	3	-5
Cc1cccc(S(=O)(=O)NC(=O)C2(C)CCN2C(=O)Cc2cccs2)c1 (centres undefined)	-3	-1	3	13	4	-2
CCN(C)C1CN(Cc2cn(Cc3ccc(C(F)(F)F)cc3)nn2)S(=O)(=O)C1 (centres undefined)	/	1	-4	7	/	/
CC(C)(C)NC(=O)C(c1cccs1)N(Cc1ccc(F)cc1)C(=O)c1csnn1 (centres undefined)	3	-5	-14	37*	0	-3
O=C(Nc1c(-c2ccccc2)[nH][nH]c1=O)c1cccs1	/	0	-3	-1	/	/
CN(CCCn1ccc(NC(=O)OCc2ccccc2)nc1=O)CCc1ccccn1	-1	-1	-2	10	-4	-11
Cc1c(S(=O)(=O)Nc2ccc(Br)cc2)c(=O)n(C)c(=O)n1C	30*	3	-17	23	-15	-4
CCCCNC(=S)N(C)/N=C/c1ccc(OCC(=O)Nc2ccc(OC)cc2)c(OC)c1	34*	1	-15	15	-19	-1
O=C(NCc1cccc(F)c1)c1cccc2c1C(=O)c1ccc(N3CCC(Cc4ccccc4)CC3)cc1S2(=O)=O	9	14	-6	28*	-6	15
CC(=O)OC[C@@H]1CN(Cc2ccccc2)C[C@H](n2cnc3c(N4CCOCC4)ncnc32)O1	-5	1	1	-2	2	-1
O=[N+]([O-])c1cccc(OCCN2CCC(Cc3ccccc3)CC2)c1	91*	-20	-4	6	-26	-7
COc1ccccc1NC(=O)c1ccc(NC(=O)COC(=O)C2(C)CC2(Cl)Cl)cc1 (centres undefined)	23	2	-19	29*	-11	-4
CC1(C2CCC3C4CCC5CC6(CCC5(C)C4C(=O)CC32C)OCCO6)OCCO1 (centres undefined)	-24	3	-1	8	25*	-5
O=C(Nc1nc2ccsc2c(=O)s1)c1ccc(F)cc1Cl	-11	3	21*	-7	11	0
O=C(NCc1ccccc1)c1nc(-c2c(F)cccc2F)oc1-c1ccccc1	/	3	1	-3	/	/
C[C@@H]1COC(=O)[C@H](CC(=O)OC(C)(C)C)C/C=C\C[C@H](CC(=O)N(CCO)Cc2ccccc2)C(=O)N1	-6	-5	3	15	18	0
COC(=O)[C@H]1C[C@H](OC(=O)Nc2cccs2)[C@@]2(O)CN(S(=O)(=O)c3ccc(C)cc3)CC2[C@H]1C(=O)OC (some centres undefined)	4	3	-4	2	3	-2
CC(C)CNC(=O)C1(C)CCCN1C(=O)C(C)(C)Oc1ccc(Cl)cc1 (centres undefined)	-18	-2	-6	6	8	-4
NC(=Nc1nc(-c2ccccn2)cc2ccccc12)c1ccccn1	33*	0	-13	5	-14	-1
CCOC(=O)C1CCCN(C2CC(=O)N(c3ccc(C(C)C)cc3)C2=O)C1 (centres undefined)	7	3	-8	8	-8	18*
CC(C)C[C@H](NC(=O)c1nc[nH]c1C(=O)NCCCCCNC(=O)OC(C)(C)C)C(=O)OC(C)(C)C	61*	-6	-21	-3	-35	-10
CC[N+](CC)(CC)CCC(O)(c1ccccc1)C1CCCCC1 (centres undefined)	98*	-1	-18	99*	-25	-5
COc1ccc(CNC(=O)c2ccc(N3CCC4(CC3)CC(c3ccc(Cl)cc3)=NO4)c(NC(=O)Cc3ccc(F)cc3)c2)cc1	8	3	2	2	0	1
CCc1c(C#N)c(SCCC(=O)Nc2cccc(OC)c2)nc2c1C(=O)CC(C)(C)C2	14	-2	-12	6	-11	-1
C#CCOCCOCCOCCNc1nc(N2CCN(C(=O)CCCCCCCCCCNC(=O)[C@H]([C@@H](C)CC)n3cc(CCCCN=C(N)N)nn3)CC2)nc(N2CCN(C(=O)CCCCCCCCCCNC(=O)[C@H](CO)n3cc(CCCCCN)nn3)CC2)n1	20	-7	-10	23	-26	-11
SMILES	M1 antag	M5 ag	CHRM5 PAM	CHRM5 antagonist	M1 PAM	M1 ag
Cc1sc2ncnc(NCC(c3ccco3)N3CCCC3)c2c1C (centres undefined)	91*	-7	-21	15	-25	-6
Cc1c(C(=O)OCC(=O)N(C)Cc2ccccc2)oc2ccccc12	-1	-4	-4	11	0	-8
CC(C)C(NC(=O)c1ccc(C(C)(C)C)cc1)C(=O)NCc1ccccn1 (centres undefined)	55*	3	6	-5	-30	-8
CCC1CCc2sc(C(=O)NCC(c3ccccc3OC)N3CCCC3)cc2C1 (centres undefined)	43*	-13	-45	6	-21	-6
COC(=O)c1ccc(CN2CCCC(C(=O)c3cc(F)ccc3OC)C2)cc1 (centres undefined)	1	-3	1	2	2	10
Oc1[nH]c2ccccc2c1N=Nc1ccccn1	0	3	1	11	-2	-1
CCCNC(=O)C1(C)CCN(Cc2ccc(-c3ccccc3)o2)C1 (centres undefined)	-12	-1	5	-3	5	-7
CC(Oc1ccc(C(C)(C)C)cc1)c1ccnc2nc(/N=C/N(C)C)nn12 (centres undefined)	54*	-12	-14	2	-21	-8
CC(=O)Nc1cccc(NC(=O)Cc2cccs2)c1	-19	0	-7	11	18	1
CN1CCN(CCNC(=O)c2ccc3nc(-c4ccc(F)cc4)c(-c4ccc(F)cc4)nc3c2)CC1	45*	-9	-2	-10	-21	-5
CCOC(=O)N1CCN(Cc2nc3cc(NC(=O)c4cccs4)ccc3n2CC)CC1	5	1	-7	6	-6	-3
O=c1[nH][nH]c2c1[C@@H](c1ccc(F)cc1)O[C@H](CCOCc1ccccc1)C2	/	5	0	10	/	/
CC(C)CNC(=O)C1(C)CCCN1C(=O)c1c(Cl)cccc1Cl (centres undefined)	-16	0	1	0	8	-4
CC1=C(c2ccccc2)C=NNCC1=O	-12	-3	7	13	8	-4
CCCc1nc2c3ccccc3ccn2c1Cc1ccccc1	8	-7	-22	28*	-25	-8
